Reference: ChEMBL document CHEMBL4706672 (J Med Chem, 2021)
The source made the active and inactive calls. The rule behind the calls is not given here.

Key:
[1] = test system: MIA PaCa-2; experiment: Antiproliferative activity against human MIA PaCa-2 cells assessed as reduction in cell viability incubated for 3 days by MTT assay; format: functional, cell-based; details: MIA PaCa-2, 72 h
Summary of the method: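 MTT assay. Cells were seeded at 3000–6000/well and incubated overnight, then exposed to compound or DMSO vehicle for 3 days in RPMI-1640 or DMEM with 10% FBS at 37 °C, 5% CO2. MTT (3 mg/ml) was added for 3 h at 37 °C, formazan was dissolved in DMSO and absorbance read at 570 nm. IC50 from three independent experiments, mean ± SD.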

[2] = test system: BXPC-3; experiment: Antiproliferative activity against human BxPC-3 cells assessed as reduction in cell viability incubated for 3 days by MTT assay; format: functional, cell-based; details: BXPC-3, 72 h
[3] = test system: HEK293; experiment: Antiproliferative activity against human HEK293 cells assessed as reduction in cell viability incubated for 24 hrs by MTT assay; format: functional, cell-based; details: HEK293, 24 h
Summary of the method: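 HEK-293 cells were treated with compound for 24 h, in parallel with the luciferase reporter assay. Viability was read by MTT absorbance at 570 nm, and IC50 was taken from three independent experiments.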

[4] = target: Protein cereblon/Signal transducer and activator of transcription 3 (Homo sapiens, UniProt P40763+Q96SW2); experiment: Protac activity at CRBN/STAT3 in human BxPC-3 cells assessed as effect on STAT3 expression level at 0.5 uM incubated for 16 hrs by western blot analysis; format: cell-based
Summary of the method: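 BxPC-3 cells seeded at 500 × 10^3 per well in 6-well plates, treated 16 h. Sonication lysis at 4 °C in Tris/NaCl/Triton/SDS buffer pH 7.4 with protease and phosphatase inhibitors, BCA protein assay, SDS-PAGE, PVDF transfer. Probed for STAT3, pSTAT3 and NQO1 with GAPDH loading control; fluorescent secondary detection.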

[5] = target: Signal transducer and activator of transcription 3 (Homo sapiens) (UniProt P40763); experiment: Inhibition of STAT3 phosphorylation in human BxPC-3 cells at 0.5 uM after 16 hrs by western blot analysis; format: cell-based
Summary of the method: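 Cells were seeded in 6-well plates (BxPC-3 500 × 10^3, MIA PaCa-2 200 × 10^3 cells/well) and exposed to compound for 16 h. Lysis was at 4 °C by sonication in Tris/NaCl/Triton/SDS buffer, pH 7.4, with protease and phosphatase inhibitors. Lysates were run on SDS-PAGE, transferred to PVDF and probed for STAT3, pSTAT3 and NQO1 with GAPDH as loading control. Immunoblots were imaged on an Odyssey system.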

Signal transducer and activator of transcription 3 (Homo sapiens), sequence (P40763 whole entry): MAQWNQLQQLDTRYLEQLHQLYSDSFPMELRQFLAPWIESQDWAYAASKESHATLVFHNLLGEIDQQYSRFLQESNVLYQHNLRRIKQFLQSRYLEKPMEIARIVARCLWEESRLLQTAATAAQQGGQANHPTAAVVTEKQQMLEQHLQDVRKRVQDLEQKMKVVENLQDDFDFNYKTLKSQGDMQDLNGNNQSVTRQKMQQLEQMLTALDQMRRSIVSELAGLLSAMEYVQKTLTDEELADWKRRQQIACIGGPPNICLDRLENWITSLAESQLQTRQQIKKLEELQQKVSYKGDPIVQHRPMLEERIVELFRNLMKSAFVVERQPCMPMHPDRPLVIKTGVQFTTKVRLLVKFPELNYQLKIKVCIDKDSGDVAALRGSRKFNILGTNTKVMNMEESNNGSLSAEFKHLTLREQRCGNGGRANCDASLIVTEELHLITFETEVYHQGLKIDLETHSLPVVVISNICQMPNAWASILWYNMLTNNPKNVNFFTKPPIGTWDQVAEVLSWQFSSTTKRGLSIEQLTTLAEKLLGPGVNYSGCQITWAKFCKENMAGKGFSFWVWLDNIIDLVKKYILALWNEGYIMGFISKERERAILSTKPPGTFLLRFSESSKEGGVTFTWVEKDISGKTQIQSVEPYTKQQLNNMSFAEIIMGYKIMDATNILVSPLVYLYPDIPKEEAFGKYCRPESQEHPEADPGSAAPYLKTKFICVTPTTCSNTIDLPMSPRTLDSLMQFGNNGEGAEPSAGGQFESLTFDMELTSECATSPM
Protein cereblon/Signal transducer and activator of transcription 3, sequence (P40763 2-770 limits assumed): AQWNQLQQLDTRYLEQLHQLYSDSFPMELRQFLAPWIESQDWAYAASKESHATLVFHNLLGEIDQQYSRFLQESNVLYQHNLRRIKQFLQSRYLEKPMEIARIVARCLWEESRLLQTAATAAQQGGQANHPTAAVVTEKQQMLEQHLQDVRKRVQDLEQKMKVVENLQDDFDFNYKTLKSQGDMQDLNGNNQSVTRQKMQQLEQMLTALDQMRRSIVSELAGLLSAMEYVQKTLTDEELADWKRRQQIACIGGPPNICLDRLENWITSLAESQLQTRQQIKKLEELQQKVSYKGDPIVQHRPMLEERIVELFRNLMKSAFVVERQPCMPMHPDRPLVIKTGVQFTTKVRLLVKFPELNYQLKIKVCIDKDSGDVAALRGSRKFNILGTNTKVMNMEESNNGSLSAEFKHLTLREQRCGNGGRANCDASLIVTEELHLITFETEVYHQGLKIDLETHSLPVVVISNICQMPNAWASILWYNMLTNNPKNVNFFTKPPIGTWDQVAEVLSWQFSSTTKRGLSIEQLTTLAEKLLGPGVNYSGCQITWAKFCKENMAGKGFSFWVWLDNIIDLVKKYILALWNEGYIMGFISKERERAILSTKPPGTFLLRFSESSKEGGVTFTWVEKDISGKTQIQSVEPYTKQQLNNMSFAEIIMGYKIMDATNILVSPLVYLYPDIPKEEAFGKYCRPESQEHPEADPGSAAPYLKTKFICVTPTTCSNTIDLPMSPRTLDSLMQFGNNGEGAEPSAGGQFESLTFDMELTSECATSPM
Protein cereblon/Signal transducer and activator of transcription 3, sequence (Q96SW2 whole entry partner): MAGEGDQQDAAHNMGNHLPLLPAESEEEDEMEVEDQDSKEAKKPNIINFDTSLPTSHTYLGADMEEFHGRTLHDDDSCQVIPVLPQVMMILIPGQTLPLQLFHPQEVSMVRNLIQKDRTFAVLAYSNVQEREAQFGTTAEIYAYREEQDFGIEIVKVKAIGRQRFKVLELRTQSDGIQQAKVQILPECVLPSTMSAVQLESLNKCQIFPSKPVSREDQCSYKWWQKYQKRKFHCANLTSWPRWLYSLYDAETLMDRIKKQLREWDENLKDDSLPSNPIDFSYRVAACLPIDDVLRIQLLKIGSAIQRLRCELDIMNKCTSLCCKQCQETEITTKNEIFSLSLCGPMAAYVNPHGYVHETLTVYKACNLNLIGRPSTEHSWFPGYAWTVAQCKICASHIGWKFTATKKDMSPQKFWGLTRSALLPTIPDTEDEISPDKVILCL

SMILES	IC50 [1] [µM]	IC50 [2] [µM]	IC50 [3] [µM]	Activity [4]	inhibition [5]
O=C1CCC(N2C(=O)c3cccc(NCCCCCNC(=O)c4cc5c(o4)C(=O)c4ccccc4C5=O)c3C2=O)C(=O)N1 (centres undefined)	1.8	3.2	> 10		
O=C1CCC(N2C(=O)c3cccc(NCCCCCCNC(=O)c4cc5c(o4)C(=O)c4ccccc4C5=O)c3C2=O)C(=O)N1 (centres undefined)	3	4.2			
Nc1cccc2c1C(=O)N(C1CCC(=O)NC1=O)C2=O (centres undefined) [POMALIDOMIDE]	> 30	> 30			
O=C(COc1cccc2c1C(=O)N(C1CCC(=O)NC1=O)C2=O)NCCOCCOCCNC(=O)c1cc2c(o1)C(=O)c1ccccc1C2=O (centres undefined)	16.7	20.4			
O=C1CCC(N2C(=O)c3cccc(NCCNC(=O)c4cc5c(o4)C(=O)c4ccccc4C5=O)c3C2=O)C(=O)N1 (centres undefined)	4	1.7	> 30		
O=C1CCC(N2C(=O)c3cccc(OCCCCNC(=O)c4cc5c(o4)C(=O)c4ccccc4C5=O)c3C2=O)C(=O)N1 (centres undefined)	2	4.2	> 10		
O=C1CCC(N2C(=O)c3cccc(OCCOCCOCCNC(=O)c4cc5c(o4)C(=O)c4ccccc4C5=O)c3C2=O)C(=O)N1 (centres undefined)	3.8	8.2			
O=C1CCC(N2C(=O)c3cccc(NCCOCCOCCOCCOCCNC(=O)c4cc5c(o4)C(=O)c4ccccc4C5=O)c3C2=O)C(=O)N1 (centres undefined)	4.4	10.1	> 10		
O=C1CCC(N2C(=O)c3cccc(NCCCC4CCN(CCNC(=O)c5cc6c(o5)C(=O)c5ccccc5C6=O)CC4)c3C2=O)C(=O)N1 (centres undefined)		0.6			
O=C(NCCN1CCCCC1)c1cc2c(o1)C(=O)c1ccccc1C2=O				inactive	Active
Cc1ncsc1-c1ccc(CNC(=O)[C@@H]2C[C@@H](O)CN2C(=O)[C@@H](NC(=O)COCCNC(=O)c2cc3c(o2)C(=O)c2ccccc2C3=O)C(C)(C)C)cc1	15.8	> 30	> 30		
O=C1CCC(N2Cc3c(NCCOCCOCCNC(=O)c4cc5c(o4)C(=O)c4ccccc4C5=O)cccc3C2=O)C(=O)N1 (centres undefined)	13.7		> 30		
O=C1CCC(N2C(=O)c3cccc(NCCOCCOCCOCCOCCOCCOCCNC(=O)c4cc5c(o4)C(=O)c4ccccc4C5=O)c3C2=O)C(=O)N1 (centres undefined)	5	7.5	10.8		
O=C(COc1cccc2c1C(=O)N(C1CCC(=O)NC1=O)C2=O)NCCCCNC(=O)c1cc2c(o1)C(=O)c1ccccc1C2=O (centres undefined)	10.5	23.8	> 30		
